Source: ChEMBL document CHEMBL4382285, “Discovery of Novel Retigabine Derivatives as Potent KCNQ4 and KCNQ5 Channel Agonists with Improved Specificity” (ACS Med Chem Lett, 2019)
Calls of active or inactive are those of the source. No cut-off for these calls is given here.

Key:
Format in all cases: cell-based
[1] = molecular target: Potassium voltage-gated channel subfamily KQT member 2 (Rattus norvegicus) (UniProt O88943); assay: Activity at rat KCNQ2 expressed in CHOK1 cells assessed as ratio of amplitude of outward current in presence of test compound to amplitude of outward current in absence of test compound at 10 uM at -10 mV by whole cell patch clamp assay
Summary of the method: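 CHO-K1 cells expressing the channel, whole-cell voltage clamp, compound at 10 μM. Read-out is the outward current ratio I/I0 with and without compound, taken at −10 mV. I/I0 > 1 counts as activation and < 1 as inhibition. More than four cells per compound.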

[2] = molecular target: T1, Potassium voltage-gated channel subfamily KQT member 4 (Homo sapiens) (UniProt P56696); assay: (§1) Activation of human homomeric KCNQ4 expressed in CHOK1 cells at -10 mV by whole cell patch clamp assay
T1 sequence (whole entry): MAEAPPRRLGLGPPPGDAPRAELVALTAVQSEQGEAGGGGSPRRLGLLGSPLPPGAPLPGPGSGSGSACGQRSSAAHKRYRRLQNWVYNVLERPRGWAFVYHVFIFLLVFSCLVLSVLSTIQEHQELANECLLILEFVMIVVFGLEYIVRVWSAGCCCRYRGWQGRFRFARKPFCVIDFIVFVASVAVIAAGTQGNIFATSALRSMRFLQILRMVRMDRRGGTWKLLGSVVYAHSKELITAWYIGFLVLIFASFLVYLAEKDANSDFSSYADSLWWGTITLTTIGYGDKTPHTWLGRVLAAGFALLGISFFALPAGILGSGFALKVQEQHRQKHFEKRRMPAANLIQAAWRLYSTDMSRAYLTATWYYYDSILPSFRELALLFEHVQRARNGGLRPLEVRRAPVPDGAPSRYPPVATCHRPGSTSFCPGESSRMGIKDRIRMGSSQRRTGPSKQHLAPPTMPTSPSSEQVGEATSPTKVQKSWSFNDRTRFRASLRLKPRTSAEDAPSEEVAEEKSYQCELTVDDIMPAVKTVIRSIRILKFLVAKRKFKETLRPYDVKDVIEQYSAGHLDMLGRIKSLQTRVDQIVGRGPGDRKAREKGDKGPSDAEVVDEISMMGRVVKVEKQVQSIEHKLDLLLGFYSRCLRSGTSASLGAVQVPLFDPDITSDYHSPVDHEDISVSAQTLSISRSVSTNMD
Summary of the method: (§2)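 Whole-cell voltage clamp of CHO-K1 cells expressing homomeric KCNQ4. Holding potential −80 mV with depolarizing steps; current read at −10 mV before and after compound at several concentrations. EC50 derived from the concentration–response relationship, with the Hill coefficient reported.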

[3] = molecular target: T2, Potassium voltage-gated channel subfamily KQT member 4 (Homo sapiens, UniProt P56696); assay: as §1; summary of the method: as §2
T2 sequence (P56696 whole entry): T1 sequence (whole entry)

[4] = molecular target: Potassium voltage-gated channel subfamily KQT member 2 (Rattus norvegicus) (UniProt O88943); assay: Activity at rat homomeric KCNQ2 expressed in CHOK1 cells assessed as effect on current amplitude up to 30 uM at -10 mV by whole cell patch clamp assay
Summary of the method: (§3)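 CHO-K1 cells expressing homomeric KCNQ2, recorded by whole-cell voltage clamp. Holding potential −80 mV with step depolarizations; current amplitude at −10 mV compared before and after compound across 1–30 μM, reported as percent change in current.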

[5] = molecular target: Potassium voltage-gated channel subfamily KQT member 2 (Rattus norvegicus, UniProt O88943); assay: Activation of rat homomeric KCNQ2 expressed in CHOK1 cells increase in current amplitude at 30 uM at -10 mV by whole cell patch clamp assay relative to control; summary of the method: as §3
[6] = molecular target: T3, Potassium voltage-gated channel subfamily KQT member 1 (Homo sapiens, UniProt P51787); assay: Activity at human KCNQ1 expressed in CHOK1 cells assessed as ratio of amplitude of outward current in presence of test compound to amplitude of outward current in absence of test compound at 10 uM at -10 mV by whole cell patch clamp assay
T3 sequence (P51787 whole entry): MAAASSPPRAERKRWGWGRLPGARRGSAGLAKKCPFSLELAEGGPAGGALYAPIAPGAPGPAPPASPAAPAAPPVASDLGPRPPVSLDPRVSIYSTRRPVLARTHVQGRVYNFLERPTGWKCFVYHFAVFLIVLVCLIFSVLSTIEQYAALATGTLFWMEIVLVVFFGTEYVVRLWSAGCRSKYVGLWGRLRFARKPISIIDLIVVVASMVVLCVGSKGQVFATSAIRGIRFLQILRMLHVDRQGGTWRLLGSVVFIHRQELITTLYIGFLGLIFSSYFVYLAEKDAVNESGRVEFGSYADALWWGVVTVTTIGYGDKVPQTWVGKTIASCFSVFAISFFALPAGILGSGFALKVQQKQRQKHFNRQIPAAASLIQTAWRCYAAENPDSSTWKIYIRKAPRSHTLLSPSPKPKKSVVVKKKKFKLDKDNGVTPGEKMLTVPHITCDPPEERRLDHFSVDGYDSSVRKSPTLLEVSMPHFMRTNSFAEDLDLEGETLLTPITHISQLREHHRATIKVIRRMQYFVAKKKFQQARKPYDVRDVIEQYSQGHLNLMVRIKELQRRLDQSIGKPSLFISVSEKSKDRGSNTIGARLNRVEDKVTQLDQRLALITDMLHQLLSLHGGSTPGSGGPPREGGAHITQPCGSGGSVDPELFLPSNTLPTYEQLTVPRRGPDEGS
Summary of the method: (§4)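 CHO-K1 cells individually transfected with a single KCNQ subtype; whole-cell voltage clamp. Held at −80 mV, stepped from −90 to +60 mV in 10 mV increments (1500 ms), then to −120 mV for 500 ms. Outward current at −10 or +60 mV measured before (I0) and after (I) 10 μM compound; I/I0 >1 counts as activation. More than four cells per compound.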

[7] = molecular target: T3, Potassium voltage-gated channel subfamily KQT member 1; assay: Activity at human KCNQ1 expressed in CHOK1 cells assessed as ratio of amplitude of outward current in presence of test compound to amplitude of outward current in absence of test compound at 10 uM at +60 mV by whole cell patch clamp assay; summary of the method: as §4
[8] = molecular target: Potassium voltage-gated channel subfamily KQT member 2 (Rattus norvegicus) (UniProt O88943); assay: Effect on voltage-dependent activation of rat KCNQ2 expressed in CHOK1 cells assessed as negative shift in current activation curve at 10 uM by whole cell patch clamp assay

Chain of Potassium voltage-gated channel subfamily KQT member 2 (Rattus norvegicus) (O88943 whole entry): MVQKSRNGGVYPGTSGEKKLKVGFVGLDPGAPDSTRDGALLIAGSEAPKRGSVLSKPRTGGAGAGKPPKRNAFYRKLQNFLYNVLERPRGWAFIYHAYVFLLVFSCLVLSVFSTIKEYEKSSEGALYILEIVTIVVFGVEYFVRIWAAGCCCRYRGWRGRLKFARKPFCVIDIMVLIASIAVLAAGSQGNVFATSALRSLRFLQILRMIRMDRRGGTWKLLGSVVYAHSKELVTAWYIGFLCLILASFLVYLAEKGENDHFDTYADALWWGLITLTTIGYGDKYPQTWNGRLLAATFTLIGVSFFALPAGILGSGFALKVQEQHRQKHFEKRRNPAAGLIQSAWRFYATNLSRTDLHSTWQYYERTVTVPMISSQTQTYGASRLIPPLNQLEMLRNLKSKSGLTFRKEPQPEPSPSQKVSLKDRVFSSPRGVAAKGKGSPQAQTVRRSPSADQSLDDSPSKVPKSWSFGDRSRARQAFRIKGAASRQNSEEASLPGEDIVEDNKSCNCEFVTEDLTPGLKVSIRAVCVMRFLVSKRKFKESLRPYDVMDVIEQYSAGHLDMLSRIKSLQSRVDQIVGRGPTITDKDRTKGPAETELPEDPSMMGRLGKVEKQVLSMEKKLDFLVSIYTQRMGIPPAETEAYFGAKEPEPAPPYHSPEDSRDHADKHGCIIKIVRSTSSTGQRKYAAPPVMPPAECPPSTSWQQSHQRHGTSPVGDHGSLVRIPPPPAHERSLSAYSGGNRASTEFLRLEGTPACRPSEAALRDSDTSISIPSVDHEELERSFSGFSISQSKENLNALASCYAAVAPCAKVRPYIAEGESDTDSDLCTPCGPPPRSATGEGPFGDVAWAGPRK
Chain of Potassium voltage-gated channel subfamily KQT member 2 (O88943 whole entry): as above

## C#CCN(Cc1ccc(F)cc1)c1ccc(NC(=O)OCC)c(NC(=O)OCC)c1
[1]
  Ratio: 0.94
[2]
  Activity: Dose-dependent effect
[3]
  EC50: 890 nM
[4]
  Activity: inactive
[5]
  Activity: 2%
[6]
  Ratio: 1
[7]
  Ratio: 1
[8]
  Activity: inactive
